The record followed here is ChEMBL document CHEMBL1139620, “Synthesis of a small library of diketopiperazines as potential inhibitors of calpain” (Bioorg Med Chem Lett, 2005).

Where a SMILES comes first, the peptide text is derived from it. [ ]: non-standard residue; d: D form. The star is where a group is joined. ξ: configuration not given here. ξF = NC(Cc1ccccc1)C(=O)O; Cbz = O=C(OCc1ccccc1)*

The target of experiment [1] is T1, Calpain-1 catalytic subunit (Homo sapiens) (UniProt P07384).
T1 sequence (whole entry): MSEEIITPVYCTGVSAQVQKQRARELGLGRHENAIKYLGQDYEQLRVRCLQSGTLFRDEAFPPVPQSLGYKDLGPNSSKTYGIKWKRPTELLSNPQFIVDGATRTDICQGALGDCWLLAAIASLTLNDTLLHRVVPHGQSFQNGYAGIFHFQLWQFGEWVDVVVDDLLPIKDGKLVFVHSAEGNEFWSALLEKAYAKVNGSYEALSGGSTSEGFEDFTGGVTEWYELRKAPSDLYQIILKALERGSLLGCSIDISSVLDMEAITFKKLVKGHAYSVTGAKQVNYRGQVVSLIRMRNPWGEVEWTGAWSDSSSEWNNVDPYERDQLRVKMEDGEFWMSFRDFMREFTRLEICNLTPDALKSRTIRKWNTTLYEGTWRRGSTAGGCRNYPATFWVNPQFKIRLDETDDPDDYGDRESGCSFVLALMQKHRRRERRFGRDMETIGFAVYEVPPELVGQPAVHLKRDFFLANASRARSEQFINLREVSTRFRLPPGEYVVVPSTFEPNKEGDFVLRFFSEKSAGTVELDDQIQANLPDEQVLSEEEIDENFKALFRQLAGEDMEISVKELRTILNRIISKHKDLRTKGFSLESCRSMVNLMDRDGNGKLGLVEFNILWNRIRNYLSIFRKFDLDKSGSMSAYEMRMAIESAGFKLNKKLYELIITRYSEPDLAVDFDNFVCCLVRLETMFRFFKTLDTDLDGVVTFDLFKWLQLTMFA
Put plainly: Percent inhibition of recombinant human calpain 1 at highest concentration of 150 uM; Inhibition values are within […]. Put shortly: (§1)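 Recombinant human calpain I expressed in baculovirus, continuous fluorescence assay with Suc-Leu-Tyr-AMC (8 mM stock) in Tris 50 mM pH 7.3, EDTA 0.5 mM, βME 10 mM. Started with CaCl2 (40 mM stock). Ex 380/em 460 nm, linear for at least 2 min. Percent inhibition is the drop in initial rate against DMSO-only controls at the highest concentration tested. Values are within 10%.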

The target of experiment [2] is T1, Calpain-1 catalytic subunit (Homo sapiens). As to the kind of experiment: Percent inhibition of human calpain 1 at 180 uM; Inhibition within […]. An outline of the steps: as §1
Experiment [3] shares this target. Put plainly: Percent inhibition of human calpain 1 at 580 uM; Inhibition within […]. An outline of the steps:
as §1

Experiment [4] has the same target. Put plainly: Percent inhibition of human calpain 1 at highest 200 uM; Inhibition within […]. An outline of the steps: as §1
For experiment [5] the target is unchanged. Put plainly: Percent inhibition of human calpain 1 at 350 uM; Inhibition within […]. An outline of the steps: as §1
For experiment [6] the target is unchanged. As to the kind of experiment: Percent inhibition of human calpain 1 at 100 uM; Inhibition within […]. An outline of the steps:
as §1

Experiment [7] shares this target. As to the kind of experiment: Percent inhibition of human calpain 1 at 160 uM; Inhibition within […]. An outline of the steps:
as §1

Experiment [8] has the same target. Put plainly: Percent inhibition of human calpain 1 at 90 uM; Inhibition within […]. An outline of the steps:
as §1

For experiment [9] the target is unchanged. Put plainly: Percent inhibition of human calpain 1 at 210 uM; Inhibition within […]. Put shortly:
as §1

For experiment [10] the target is unchanged. Put plainly: Percent inhibition of human calpain 1 at 650 uM; Inhibition within […]. Put shortly:
as §1

Experiment [11] can be described thus: Binding affinity for rat erythrocyte calpain.
The target in experiment [12] is T1, Calpain-1 catalytic subunit (Homo sapiens). As to the kind of experiment: Percent inhibition of human calpain 1 at 110 uM; Inhibition within […]. Put shortly: as §1
For experiment [13] the target is unchanged. As to the kind of experiment: Percent inhibition of human calpain 1 at 97 uM; Inhibition within […]. An outline of the steps: as §1
For experiment [14] the target is unchanged. As to the kind of experiment: Percent inhibition of human calpain 1 at 120 uM; Inhibition within […]. An outline of the steps: as §1
Experiment [15] shares this target. As to the kind of experiment: Percent inhibition of human calpain 1 at 300 uM; Inhibition within […]. Put shortly: as §1
The target is the same in experiment [16]. Put plainly: Percent inhibition of human calpain 1 at 610 uM; Inhibition within […]. Put shortly: as §1
Experiment [17] has the same target. As to the kind of experiment: Percent inhibition of human calpain 1 at 190 uM; Inhibition within […]. Put shortly: as §1
The target is the same in experiment [18]. As to the kind of experiment: Percent inhibition of human calpain 1 at 500 uM; Inhibition within […]. An outline of the steps: as §1
For experiment [19] the target is unchanged. Put plainly: Percent inhibition of human calpain 1 at 680 uM; Inhibition within […]. An outline of the steps: as §1
Experiment [20] in a line: Concentration required for inhibition of calpain. Put shortly:
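Calpain I (recombinant human, baculovirus-expressed) was hydrolysing Suc-Leu-Tyr-AMC in Tris 50 mM pH 7.3 with EDTA 0.5 mM and βME 10 mM, activated by CaCl2 (40 mM stock). Fluorescence was followed continuously at ex 380/em 460 nm. The value is the concentration giving a 50% decrease in initial hydrolysis rate relative to DMSO controls.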

For experiment [21], the target named is T1, Calpain-1 catalytic subunit (Homo sapiens). As to the kind of experiment: Percent inhibition of human calpain 1 at 360 uM; Inhibition within […]. An outline of the steps:
as §1

For experiment [22] the target is unchanged. As to the kind of experiment: Percent inhibition of human calpain 1 at 280 uM; Inhibition within […]. An outline of the steps:
as §1

The target is the same in experiment [23]. As to the kind of experiment: Percent inhibition of human calpain 1 at 170 uM; Inhibition within […]. Put shortly: as §1
For experiment [24] the target is unchanged. Put plainly: Percent inhibition of human calpain 1 at 130 uM; Inhibition within […]. Put shortly: as §1
Experiment [25] shares this target. Put plainly: Percent inhibition of human calpain 1 at 550 uM; Inhibition within […]. An outline of the steps:
as §1

Experiment [26] has the same target. As to the kind of experiment: Percent inhibition of human calpain 1 at 920 uM; Inhibition within […]. An outline of the steps: as §1

As to `COC(=O)C[C@@H]1NC(=O)[C@H](COCc2ccccc2)NC1=O`, the inhibition in [1] is 0%.

The molecule `O=C1N[C@@H](Cc2ccc(O)cc2)C(=O)N[C@H]1Cc1ccccc1` came in with an inhibition in [2] of 0%.

For `C[C@H](O)[C@@H]1NC(=O)[C@H](Cc2ccc(O)cc2)NC1=O`, the inhibition in experiment [3] came out at 0%.

In experiment [4], `O=C1N[C@@H](Cc2c[nH]c3ccccc23)C(=O)N[C@H]1COCc1ccccc1` returned an inhibition of 0%.

`Cc1ccc(S(=O)(=O)/N=C(/N)NCCC[C@@H]2NC(=O)[C@H](Cc3ccccc3)NC2=O)cc1`: the inhibition in experiment [5] came out at 0%.

As to `O=C1N[C@@H](Cc2c[nH]c3ccccc23)C(=O)N[C@H]1Cc1ccccc1`, in experiment [6], the inhibition stood at 0%.

As for `COC(=O)C[C@@H]1NC(=O)[C@H](Cc2ccccc2)NC1=O`, the inhibition in experiment [7] was 13%.

As to `COC(=O)C[C@@H]1NC(=O)[C@H](Cc2ccc(O)cc2)NC1=O`, the inhibition in experiment [8] turned out to be 25%.

With `COC(=O)C[C@H]1NC(=O)[C@H](Cc2ccc(O)cc2)NC1=O`, the inhibition in [9] is 0%.

`O=C1N[C@@H](Cc2ccc(OCc3ccccc3)cc2)C(=O)N[C@H]1Cc1ccccc1`: the inhibition in [10] came to 50%.

Take `CC(C)[C@H](NC(=O)OCc1ccccc1)C(=O)NC(C=O)Cc1ccccc1` (stereo partly drawn) (Cbz-Val-[ξF]-aldehyde): the affinity in experiment [11], expressed as Ki, was 10 nM. That is a double-digit nanomolar value.

`CC(C)C[C@@H]1NC(=O)[C@H](COCc2ccccc2)NC1=O` gave an inhibition in experiment [12] of 0%.

For the molecule `O=C1N[C@@H](Cc2ccc(OCc3ccccc3)cc2)C(=O)N[C@H]1Cc1ccc(OCc2ccccc2)cc1`, the inhibition in [13] was found to be 50%.

Turning to `COC(=O)C[C@@H]1NC(=O)[C@H](Cc2ccc(OCc3ccccc3)cc2)NC1=O`, the inhibition in experiment [14] was 0%.

In experiment [15], `CN1C(=O)[C@H](Cc2ccccc2)N(C)C(=O)[C@@H]1Cc1ccccc1` had an inhibition of 0%.

In turn, `COC(=O)C[C@H]1NC(=O)[C@H](Cc2ccccc2)NC1=O` registered an inhibition in experiment [16] of 25%.

In experiment [17], `CC(C)C[C@@H]1NC(=O)[C@H](Cc2ccc(O)cc2)NC1=O` returned an inhibition of 0%.

For `O=C1N[C@@H](Cc2c[nH]c3ccccc23)C(=O)N[C@H]1Cc1ccc(O)cc1`, the inhibition in experiment [1] turned out to be 0%.

As for `O=C1N[C@@H](Cc2ccc(O)cc2)C(=O)N[C@H]1Cc1ccc(O)cc1`, the inhibition in experiment [18] amounted to 0%.

As for `CN1C(=O)[C@H](Cc2ccc(O)cc2)N(C)C(=O)[C@@H]1Cc1ccc(O)cc1`, in [19], the inhibition stood at 0%. Also, the concentration for half-maximal inhibition (IC50) in experiment [20] worked out at 800 nM.

In the case of `CN1C(=O)[C@H](Cc2ccc(O)cc2)N(C)C(=O)[C@@H]1Cc1ccccc1`, the inhibition in [21] is 0%.

The molecule `O=C(O)/C(S)=C/c1ccc(I)cc1` showed an IC50 in experiment [20] of 400 nM.

The molecule `O=C1N[C@@H](Cc2ccccc2)C(=O)N[C@H]1Cc1ccccc1` returned an inhibition in experiment [22] of 0%.

As to `O=C1N[C@@H](Cc2ccc(O)cc2)C(=O)N[C@H]1COCc1ccccc1`, the inhibition in experiment [14] worked out at 0%.

For `Cc1ccc(S(=O)(=O)/N=C(/N)NCCC[C@@H]2NC(=O)[C@H](Cc3ccc(O)cc3)NC2=O)cc1`, the inhibition in [23] was 0%.

Turning to `CN1C(=O)[C@H](Cc2ccc(OCc3ccccc3)cc2)N(C)C(=O)[C@@H]1Cc1ccc(OCc2ccccc2)cc1`, the inhibition in experiment [5] was found to be 50%.

Molecule `COc1c([C@@H](O)CC(C)C)ccc2c1C(=O)OCc1cc(C)cc(O)c1O2` [PENICILLIDE] showed an IC50 in experiment [20] of 7100 nM.

As to `CC(C)C[C@@H]1NC(=O)[C@H](Cc2ccccc2)NC1=O`, the inhibition in [24] was 0%.

`CC(C)[C@@H]1NC(=O)[C@H](Cc2ccc(OCc3ccccc3)cc2)NC1=O` came in with an inhibition in experiment [4] of 0%.

Consider `CC(C)c1ncc(Cc2ccccc2)nc1O`, for which the inhibition in experiment [25] was determined as 0%. For the same molecule, in experiment [20], inhibition was half-maximal at 1300 nM (IC50).

Consider `C[C@H](O)[C@@H]1NC(=O)[C@H](Cc2ccccc2)NC1=O`, for which the inhibition in experiment [17] came to 30%.

The molecule `O=C1N[C@@H](Cc2c[nH]c3ccccc23)C(=O)N[C@H]1Cc1c[nH]c2ccccc12` had an inhibition in experiment [2] of 0%.

As for `CC(C)C[C@@H]1NC(=O)[C@H](Cc2c[nH]c3ccccc23)NC1=O`, the inhibition in [26] is 0%.

As for `O=C1N[C@@H](Cc2ccccc2)C(=O)N[C@H]1COCc1ccccc1`, the inhibition in experiment [15] is 0%.

What is called inhibition is the drop in the measured response relative to a control, in per cent. Usually Ki stands for a measure of affinity in units of concentration, obtained from inhibition or displacement. Low values mean a stronger hold on the target, high ones a looser hold on the target. Usually IC50 stands for the midpoint of a concentration-inhibition curve. The low end stands for greater potency, the high end for weaker potency.
